Screening results deposited in PubChem by Johns Hopkins Ion Channel Center.
The list is not random: actives were taken first. Their share in the collection is about 3.8%.
Kir21 inh – inhibitors of mouse Kir2.1 inward-rectifier potassium channel. HEK293-Kir2.1, FluxOR thallium flux fluorescence; stronger effect = lower value. B-score at 10 µM. actives 0.85% (n = 310,000);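 active = fluorescence ratio B-score at or below minus 3 SD of library scores, with starting-brightness B-score within 2 SD, cut at about -4.2 in these data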;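 also: channel flux triggered by added potassium and thallium sulfate stimulus; B-score of peak minus minimum fluorescence over baseline after thallium stimulus; more negative B-score means stronger Kir2.1 block with less thallium influx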
KCNK3 block – human KCNK3 channel inhibitors, primary screen, CHO cells, FluxOR thallium flux, B-score; B-score at 10 µM; AID 602410, 2012; FluxOR fluorescence; stronger effect = lower value; Potassium channel subfamily K member 3 (Homo sapiens), O14649; actives 0.84% (n = 340,000);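 active = B-score under library mean minus 4 SD, starting fluorescence ratio at most library mean plus 5 SD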;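 also: more negative B-score means stronger inhibition of thallium flux through KCNK3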
KCNQ1 pot – potentiators or activators of KCNQ1 channel, primary screen, cell-based, thallium flux, high-throughput; Potassium voltage-gated channel subfamily KQT member 1 (Homo sapiens), P51787; CHO-K1 KCNQ1, thallium flux FluxOR fluorescence; stronger effect = higher value; B-score at 10 µM; actives 0.35% (n = 310,000);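 active = fluorescence ratio B-score, a plate-corrected score, at least three library SD, with initial intensity B-score within 5 SD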
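assay system = CHO-K1 cells stably expressing KCNQ1 | medium = assay buffer, equal DMSO in all wells | timing = 37 °C overnight plating, 90-min dark dye load, 20-min compound pretreatment | measured by = kinetic FluxOR thallium fluorescence, 10-s 1-Hz baseline, 110-s post-stimulus read | measure = fluorescence change relative to baseline, converted to B score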
hERG rescue – hERG rescue from dofetilide block, primary screen, cell-based, CHO-hERG, FluxOR thallium flux, dofetilide IC70; dofetilide IC70 present; activation (rescue from dofetilide block), less the hit threshold, % at 10 µM; actives 0.51% (n = 310,000); AID 1511, 2009;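 active = activation above the mean of controls blocked by dofetilide plus 5 SD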;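 also: thallium influx through hERG after potassium depolarization seen as dye fluorescence rise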
KCNQ1 inh – inhibitors of human KCNQ1 channel, primary screen, cell-based, thallium flux, high-throughput | actives 1.3% (n = 310,000) | CHO-K1 KCNQ1, FluxOR thallium flux fluorescence; stronger effect = higher value | AID 2642, 2010 | B-score at 10 µM | Potassium voltage-gated channel subfamily KQT member 1 (Homo sapiens), P51787;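 active = compounds whose thallium flux B-score, printed positive for inhibition, exceeds three library SD while starting fluorescence stays within three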;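 also: channel opened by potassium depolarization with thallium stimulus after 20 min compound exposure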
KCNK9 block – KCNK9 potassium channel inhibitors, primary screen, HEK293 cells, thallium flux | B-score at 10 µM | actives 1.2% (n = 310,000) | FluxOR thallium flux fluorescence; stronger effect = lower value | AID 488922, 2010;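 active = ratio B-score over 3 SD below the library mean, with starting fluorescence within 5 SD of its mean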;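 also: negative B-score means less thallium flux so channel inhibition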
Target sequence (Q9NPC2 whole entry, looked up): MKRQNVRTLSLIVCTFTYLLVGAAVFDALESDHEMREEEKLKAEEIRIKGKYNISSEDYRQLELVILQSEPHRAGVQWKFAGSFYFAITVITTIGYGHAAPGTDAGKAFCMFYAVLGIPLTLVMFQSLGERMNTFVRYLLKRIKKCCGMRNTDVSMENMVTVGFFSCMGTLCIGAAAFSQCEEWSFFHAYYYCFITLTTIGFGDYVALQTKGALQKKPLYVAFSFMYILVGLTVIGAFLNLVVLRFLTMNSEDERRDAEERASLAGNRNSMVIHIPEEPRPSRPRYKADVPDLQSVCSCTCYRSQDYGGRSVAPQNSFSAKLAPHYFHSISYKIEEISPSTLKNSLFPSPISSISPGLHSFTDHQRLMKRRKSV
Large screens that a line does not name were inactive.

c1ccc2c(c1)CCN(c1nc3cc4c(cc3s1)OCO4)C2	none
COc1ccc(Br)cc1S(=O)(=O)N1CCOCC1	none
CCOC(=O)c1cc2c(=Cc3ccc(N(C)C)cc3)c3ccccc3n2[n+]1C	KCNK3 block -10.7 (no result: Kir21 inh, KCNQ1 pot, hERG rescue, KCNQ1 inh, KCNK9 block)
Cc1ccc(C(=O)CC(=O)c2ccccc2)cc1	none
CC(c1ccccc1)n1c(-c2ccc(Cl)cc2)n[nH]c1=S (stereo not drawn)	hERG rescue 7.8
C=CCc1cc(Cl)ccc1OCCN(C)C	none
C=C[C@@]1(C)CC(=O)[C@]2(O)[C@@]3(C)[C@@H](O)CCC(C)(C)[C@@H]3[C@H](O)[C@H](OC(C)=O)[C@@]2(C)O1	KCNQ1 pot 12
Cc1ccc(S(=O)(=O)N2CCCOC2CNC(=O)C(=O)NCc2ccccn2)cc1 (stereo not drawn)	none
CCOC(=O)N1C2=NC(C(=O)OC)=C(C(=O)OC)[C@@H]3N(Cc4ccccc4)c4ccccc4[C@]23C[C@H]1C(=O)OC	KCNK9 block -7.7 (no result: KCNK3 block)
COC(=O)c1ccccc1NC(=O)CSCC(=O)Nc1ccccc1OC	none
COc1ccc(C(=O)N/C(=C\c2cccc3ccccc23)C(=O)N2CCN(C)CC2)cc1OC	hERG rescue 9.7
O=[N+]([O-])c1ccccc1/C=C\C=N\N1CCN(c2ccccc2)CC1	none
COc1ccc(-c2nn(-c3ccccc3)cc2/C=C/C(=O)N(C)CC(=O)Nc2cccc(F)c2)cc1OC	KCNK3 block -10 (no result: Kir21 inh, KCNQ1 pot, hERG rescue, KCNQ1 inh, KCNK9 block)
O=C(Oc1ccc2c3c(c(=O)oc2c1)CCC3)c1ccco1	none
Cc1nc2ccccc2c2c1C(=O)N(C)C2=O	hERG rescue 5.7
O=C(OCCc1cc2ccccc2c(=O)o1)c1cccc(Br)c1	KCNK3 block -8.8 (no result: Kir21 inh, KCNQ1 pot, hERG rescue, KCNQ1 inh, KCNK9 block)
CN(C)CCCN(C(=O)c1ccc2c(c1)OCCO2)c1nc2ccc(Cl)cc2s1	Kir21 inh -9.9
CCn1c(=O)c(C(=O)NNS(=O)(=O)c2ccc(Cl)cc2)c(O)c2ccccc21	KCNQ1 inh 6
Cc1cc(N2CCCCCC2)n2nc(C)c(-c3ccccc3)c2n1	none
COc1ccc(CN=C2NC(=O)CC(C(=O)Nc3ccc([N+](=O)[O-])cc3C)S2)cc1 (stereo not drawn)	none (no result: Kir21 inh, KCNQ1 pot, hERG rescue, KCNQ1 inh, KCNK9 block)
Cc1cc(OCC(=O)NNC(=S)NC(=O)c2ccc(Br)o2)ccc1Cl	KCNQ1 pot 33
COCCOC(=O)/C(=C\c1cc(C(C)(C)C)c(O)c(C(C)(C)C)c1)C(C)=O	Kir21 inh -5.4
CCCN(c1ccccc1F)S(=O)(=O)c1cc(-c2cc(C)no2)ccc1OC	KCNK9 block -7.8
CC(=O)N1N=C(c2ccc([N+](=O)[O-])cc2)CC1c1ccccc1Cl (stereo not drawn)	none
COc1ccc(-c2c(S(=O)(=O)c3ccccc3)cnn2-c2ccccc2)cc1	none
COc1ccc(/C=C2/C(=O)ON=C2C)cc1Cl	none
CCc1ccc(C(C)NC(=O)C2CCCC2)cc1 (stereo not drawn)	hERG rescue 4.9
O=c1cc2c(c(-c3ccccc3)n1Cc1ccccc1)[C@H](CCO)NC2	none (no result: Kir21 inh, KCNQ1 pot, hERG rescue, KCNQ1 inh, KCNK9 block)
CCc1ccc(-c2cc(C)no2)cc1S(=O)(=O)NCCc1ccc(OC)c(OC)c1	Kir21 inh -4.4
CCCN(CC(=O)Nc1ccccc1C)C(=O)c1cn2ccccc2n1	none (no result: Kir21 inh, KCNQ1 pot, hERG rescue, KCNQ1 inh, KCNK9 block)
CN1CCN(Cc2cccc(Oc3ccccc3)c2)CC1	none
Cc1ccc(CCN2CC(C(=O)NCCCN3CCN(C)CC3)CC2=O)cc1 (stereo not drawn)	none
O=C(CCS(=O)(=O)c1ccc(Br)s1)NC1CCCCCC1	Kir21 inh -11
Oc1c(Br)cc(Br)cc1C=NCc1ccccc1	KCNQ1 pot 22
CC(C)CCNC(=O)C(c1ccc(O)cc1)N(C(=O)C1COc2ccccc2O1)c1cccc(O)c1 (stereo not drawn)	KCNQ1 inh 7
CCOC(=O)c1nc(Nc2ccc(Nc3ccccc3)cc2)c2ccccc2n1	KCNK9 block -7.6
O=[N+]([O-])c1ccc(/C=N/Nc2nc(N3CCCCCC3)nc(N3CCCCCC3)n2)o1	KCNQ1 inh 6, KCNK9 block -7
CCN(CC)/C(N)=N/c1nc(C)cc(C)n1	none
CCOc1ccccc1NC(=O)CSc1nccn1-c1ccccc1	Kir21 inh -7
CCCN1C(=O)/C(=C/C=C2\N(CC)c3ccccc3C2(C)C)SC1=S	KCNQ1 inh 8
COc1ccc(Cn2ccnc2SCC(=O)Nc2ccccc2OC)cc1	Kir21 inh -4.5
COc1ccc(CNC(=O)COC(=O)[C@H](Cc2c[nH]c3ccccc23)NC(=O)c2cccs2)cc1	none
OC(CNCc1ccccc1)(c1ccccc1)c1ccccc1	Kir21 inh -4.6
CCN(c1cccc(C)c1)S(=O)(=O)c1cc2c3c(c1)CCC(=O)N3CCC2	Kir21 inh -5.83
CC(=O)N(Cc1c(C)nn(-c2ccccc2)c1Cl)c1ccc(Cl)cc1	Kir21 inh -5.1
S=c1nc(COc2ccccc2)[nH]c2ccccc12	KCNQ1 pot 92, hERG rescue 76
Cc1cccc(OCC(O)Cn2c(=N)n(CCN3CCCCC3)c3ccccc32)c1 (stereo not drawn)	Kir21 inh -4.21
CCOC(=O)c1cc(=O)n2nc(-c3ccc(C)cc3)nc2s1	KCNQ1 inh 7
Cc1nc2ccccc2c2c1C(=O)N(C(C)C)C2=O	none
CCOc1cc(CNC2CCCC2)ccc1OCc1ccccc1Cl	Kir21 inh -4.44
CCN1/C(=C/C=C/C=C/c2sc3ccccc3[n+]2CC)Sc2ccccc21	KCNQ1 inh 17 (no result: KCNK3 block)
COc1ccc(NC(=O)c2ccc(COCC(F)(F)C(F)F)cc2)cc1OC	none
Cc1ccc(/C=C/C(=O)C2C(=O)c3ccccc3C2=O)cc1	KCNQ1 pot 20, hERG rescue 24.8
O=C(NC1CCN(Cc2ccccc2)CC1)c1ccccc1Cl	none
COc1ccc(C(=O)Nc2cccc(NC(=O)c3cccs3)c2)cc1OC	none
CCCCCc1ccc(OCCCC[n+]2cccc(C)c2)c(CCCCC)c1	Kir21 inh -5.1, KCNQ1 inh 10, KCNK9 block -7.5
C#CCN(C)Cc1ccccc1	none
